Reference: ChEMBL document CHEMBL1126637, “Dicarboxylate diamide dimercaptide (N2S2) technetium-99m complexes: synthesis and biological evaluation as potential renal radiopharmaceuticals” (J Med Chem, 1993)
Values joined by “and” are separate entries in the source; they are usually repeats but may differ in a detail not shown here. Identical values can stand only once.

Legend:
[1] = species on record: Rattus norvegicus; experiment: Biodistribution of the [99mTc] complex with OIH in rat heart at 10 min postinjection (3-4 rats used); assay type: ADME, organism-based; conditions: in vivo
Summary of the method: (§1)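 Male Sprague-Dawley rats (200-300 g), ketamine/xylazine anesthesia (80 mg/kg : 8 mg/kg), bladder cannulated with PE 50 tubing. Given iv via femoral vein 0.2 mL saline holding the 99mTc complex (20 µCi) co-injected with [131I]OIH (7 µCi). Percent injected dose per organ from comparing tissue radioactivity against dilutions of the injected dose, corrected for 131I spillover into the 99mTc channel; mean ±SD, 3-4 rats.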

[2] = species on record: Rattus norvegicus; experiment: Biodistribution of the [99mTc] complex in rat kidney at 60 min postinjection (3-4 rats used); assay type: ADME, organism-based; conditions: in vivo, 1 h; summary of the method: as §1
[3] = test system: Monkey; experiment: Percentage of counts in the pellet/total number of counts in both supernatant and pellet in monkey plasma (n=3); assay type: functional, Cercopithecidae
Summary of the method: (§2)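 Plasma from male cynomolgus monkey or male Sprague-Dawley rat blood (centrifuged 4000 rpm, 5 min). 99mTc complex in 50% ethanol/H2O (1 × 10^6 counts) incubated with 1 mL plasma at 37 °C for 30 min. Precipitation with 0.4 mL 10% trichloroacetic acid, centrifuged 4000 rpm 10 min, pellet washed twice with water. Bound = pellet counts/(pellet + supernatant + washes) counts; 3 determinations, mean ± SD.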

[4] = species on record: Rattus norvegicus; experiment: Biodistribution of the [99mTc] complex with OIH in rat lung at 60 min postinjection (3-4 rats used); assay type: ADME, organism-based; conditions: in vivo, 1 h; summary of the method: as §1
[5] = species on record: Rattus norvegicus; experiment: Biodistribution of the [99mTc] complex in rat heart at 10 min postinjection (3-4 rats used); assay type: ADME, organism-based; conditions: in vivo; summary of the method: as §1
[6] = species on record: Rattus norvegicus; experiment: Biodistribution of the [99mTc] complex in rat lung at 60 min postinjection (3-4 rats used); assay type: ADME, organism-based; conditions: in vivo, 1 h; summary of the method: as §1
[7] = species on record: Rattus norvegicus; experiment: Biodistribution of the [99mTc] complex with OIH in rat spleen at 10 min postinjection (3-4 rats used); assay type: ADME, organism-based; conditions: in vivo; summary of the method: as §1
[8] = species on record: Rattus norvegicus; experiment: Biodistribution of the [99mTc] complex with OIH in rat lung at 10 min postinjection (3-4 rats used); assay type: ADME, organism-based; conditions: in vivo; summary of the method: as §1
[9] = species on record: Rattus norvegicus; experiment: Biodistribution of the [99mTc] complex in rat muscle at 60 min postinjection (3-4 rats used); assay type: ADME, organism-based, Muscle tissue; conditions: in vivo, 1 h; summary of the method: as §1
[10] = species on record: Rattus norvegicus; experiment: Biodistribution of the [99mTc] complex in rat heart at 60 min postinjection (3-4 rats used); assay type: ADME, organism-based; conditions: in vivo, 1 h; summary of the method: as §1
[11] = species on record: Rattus norvegicus; experiment: Biodistribution of the [99mTc] complex in rat spleen at 60 min postinjection (3-4 rats used); assay type: ADME, organism-based; conditions: in vivo, 1 h; summary of the method: as §1
[12] = species on record: Rattus norvegicus; experiment: Biodistribution of the [99mTc] complex with OIH in rat spleen at 60 min postinjection (3-4 rats used); assay type: ADME, organism-based; conditions: in vivo, 1 h; summary of the method: as §1
[13] = species on record: Rattus norvegicus; experiment: Biodistribution of the [99mTc] complex in rat intestines at 10 min postinjection (3-4 rats used); assay type: ADME, organism-based, Intestine; conditions: in vivo; summary of the method: as §1
[14] = species on record: Rattus norvegicus; experiment: Biodistribution of the [99mTc] complex in rat blood at 60 min postinjection (3-4 rats used); assay type: ADME, organism-based; conditions: in vivo, 1 h; summary of the method: as §1
[15] = species on record: Rattus norvegicus; experiment: Biodistribution of the [99mTc] complex with OIH in rat intestine at 60 min postinjection (3-4 rats used); assay type: ADME, organism-based; conditions: in vivo, 1 h; summary of the method: as §1
[16] = species on record: Rattus norvegicus; experiment: Biodistribution of the [99mTc] complex in rat intestines at 60 min postinjection (3-4 rats used); assay type: ADME, organism-based, Intestine; conditions: in vivo, 1 h; summary of the method: as §1
[17] = species on record: Rattus norvegicus; experiment: Biodistribution of the [99mTc] complex in rat liver at 10 min postinjection (3-4 rats used); assay type: ADME, organism-based; conditions: in vivo; summary of the method: as §1
[18] = species on record: Rattus norvegicus; experiment: Biodistribution of the [99mTc] complex in with OIH rat kidney at 60 min postinjection (3-4 rats used); assay type: ADME, organism-based; conditions: in vivo, 1 h; summary of the method: as §1
[19] = species on record: Rattus norvegicus; experiment: Biodistribution of the [99mTc] complex in rat blood at 10 min postinjection (3-4 rats used); assay type: ADME, organism-based; conditions: in vivo; summary of the method: as §1
[20] = species on record: Rattus norvegicus; experiment: Biodistribution of the [99mTc] complex with OIH in rat muscle at 10 min postinjection (3-4 rats used); assay type: ADME, organism-based, Muscle tissue; conditions: in vivo; summary of the method: as §1
[21] = species on record: Rattus norvegicus; experiment: Biodistribution of the [99mTc] complex with OIH in rat intestine at 10 min postinjection (3-4 rats used); assay type: ADME, organism-based; conditions: in vivo; summary of the method: as §1
[22] = species on record: Rattus norvegicus; experiment: Biodistribution of the [99mTc] complex with OIH in rat liver at 60 min postinjection (3-4 rats used); assay type: ADME, organism-based; conditions: in vivo, 1 h; summary of the method: as §1
[23] = species on record: Rattus norvegicus; experiment: Biodistribution of the [99mTc] complex in rat spleen at 10 min postinjection (3-4 rats used); assay type: ADME, organism-based; conditions: in vivo; summary of the method: as §1
[24] = species on record: Rattus norvegicus; experiment: Biodistribution of the [99mTc] complex in rat lung at 10 min postinjection (3-4 rats used); assay type: ADME, organism-based; conditions: in vivo; summary of the method: as §1
[25] = species on record: Rattus norvegicus; experiment: Biodistribution of the [99mTc] complex with OIH in rat heart at 60 min postinjection (3-4 rats used); assay type: ADME, organism-based; conditions: in vivo, 1 h; summary of the method: as §1
[26] = species on record: Rattus norvegicus; experiment: Biodistribution of the [99mTc] complex with OIH in rat blood at 60 min postinjection (3-4 rats used); assay type: ADME, organism-based; conditions: in vivo, 1 h; summary of the method: as §1
[27] = species on record: Rattus norvegicus; experiment: Biodistribution of the [99mTc] complex in rat kidney at 10 min postinjection (3-4 rats used); assay type: ADME, organism-based; conditions: in vivo; summary of the method: as §1
[28] = species on record: Rattus norvegicus; experiment: Biodistribution of the [99mTc] complex with OIH in rat muscle at 60 min postinjection (3-4 rats used); assay type: ADME, organism-based, Muscle tissue; conditions: in vivo, 1 h; summary of the method: as §1
[29] = species on record: Rattus norvegicus; experiment: Biodistribution of the [99mTc] complex with OIH in rat liver at 10 min postinjection (3-4 rats used); assay type: ADME, organism-based; conditions: in vivo; summary of the method: as §1
[30] = species on record: Rattus norvegicus; experiment: Percentage of counts in the pellet/total number of counts in both supernatant and pellet in rat plasma (n=3); assay type: functional; summary of the method: as §2
[31] = species on record: Rattus norvegicus; experiment: Biodistribution of the [99mTc] complex with OIH in rat blood at 10 min postinjection (3-4 rats used); assay type: ADME, organism-based; conditions: in vivo; summary of the method: as §1
[32] = species on record: Rattus norvegicus; experiment: Biodistribution of the [99mTc] complex in rat muscle at 10 min postinjection (3-4 rats used); assay type: ADME, organism-based, Muscle tissue; conditions: in vivo; summary of the method: as §1
[33] = species on record: Rattus norvegicus; experiment: Biodistribution of the [99mTc] complex with OIH in rat kideny at 10 min postinjection (3-4 rats used); assay type: ADME, organism-based; conditions: in vivo; summary of the method: as §1
[34] = species on record: Rattus norvegicus; experiment: Biodistribution of the [99mTc] complex in rat liver at 60 min postinjection (3-4 rats used); assay type: ADME, organism-based; conditions: in vivo, 1 h; summary of the method: as §1
[35] = test system: Monkey; experiment: Percentage of counts in the pellet/total number of counts in both supernatant and pellet in monkey plasma; assay type: functional, Cercopithecidae; summary of the method: as §2
[36] = species on record: Rattus norvegicus; experiment: Biodistribution of the [99mTc] complex with OIH in rat intestines at 60 min postinjection (3-4 rats used); assay type: ADME, organism-based, Intestine; conditions: in vivo, 1 h; summary of the method: as §1
[37] = species on record: Rattus norvegicus; experiment: Percentage of counts in the pellet/total number of counts in both supernatant and pellet in rat plasma; assay type: functional; summary of the method: as §2
[38] = species on record: Rattus norvegicus; experiment: Biodistribution of the [99mTc] complex with OIH in rat kidney at 60 min postinjection (3-4 rats used); assay type: ADME, organism-based; conditions: in vivo, 1 h; summary of the method: as §1
[39] = species on record: Rattus norvegicus; experiment: Biodistribution of the [99mTc] complex with OIH in rat kidney at 10 min postinjection ( 3-4 rats used); assay type: ADME, organism-based; conditions: in vivo; summary of the method: as §1
[40] = species on record: Rattus norvegicus; experiment: Biodistribution of the [99mTc] complex with OIH in rat intestines at 10 min postinjection (3-4 rats used); assay type: ADME, organism-based, Intestine; conditions: in vivo; summary of the method: as §1
[41] = species on record: Rattus norvegicus; experiment: Biodistribution of the [99mTc] complex with OIH in rat blood at 60 min postinjection (, 3-4 rats used); assay type: ADME, organism-based; conditions: in vivo, 1 h; summary of the method: as §1
[42] = species on record: Rattus norvegicus; experiment: Biodistribution of the [99mTc] complex with OIH in rat spleen at 10 min postinjection (mean +/- SD, 3-4 rats used); assay type: ADME, organism-based; conditions: in vivo; summary of the method: as §1

Injected dose [1] [%] | Injected dose [2] [%] | Injected dose [5] [%] | Injected dose [6] [%] | Injected dose [9] [%] | Injected dose [10] [%] | Injected dose [11] [%] | Injected dose [12] | Injected dose [13] [%] | Injected dose [14] [%] | Injected dose [16] [%] | Injected dose [17] [%] | Injected dose [19] [%] | Injected dose [23] [%] | Injected dose [24] [%] | Injected dose [27] [%] | Injected dose [32] [%] | Injected dose [34] [%] | Compound | Activity [3] [%] | Activity [30] [%] | also measured
0.1 | 1.9 | 0.4 | 0.7 | 20.4 | 0.3 | 0.1 | < 0.1% | 1.4 | 15.2 | 1.7 | 5 | 26.2 | 0.2 | 1.1 | 5.3 | 22.8 | 3 | COC(=O)C(CC(=O)NCCNC(=O)CC(SC(=O)c1ccccc1)C(=O)OC)SC(=O)c1ccccc1 (centres undefined) | 26.5 | 22 | Injected dose [4]: < 0.1%; Injected dose [7]: < 0.1%; Injected dose [8]: 0.2%; Injected dose [15]: 1.6%; Injected dose [18]: 0.5%; Injected dose [20]: 7.9%; Injected dose [21]: 1.6%; Injected dose [22]: 0.5%; Injected dose [25]: < 0.1%; Injected dose [26]: 0.5%; Injected dose [28]: 1.6%; Injected dose [29]: 3.3%; Injected dose [31]: 4.4%; Injected dose [33]: 9.9%
– | – | – | – | – | – | – | – | – | – | – | – | – | – | – | – | – | – | [sequence] | – | 30.3 | Activity ([3]; Cercopithecidae): 35.2%
< 0.1 | 2.1 | 0.4 | 0.7 | 21.1 | 0.2 | 0.1 | < 0.1% | 1.7 | 16.4 | 1.3 | 5 | 26.7 | 0.3 | 1.2 | 4.3 | 26.9 | 3.1 | COC(=O)CC(SC(=O)c1ccccc1)C(=O)NCCNC(=O)C(CC(=O)OC)SC(=O)c1ccccc1 (centres undefined) | – | – | Activity [35]: 26.2%; Injected dose [36]: 0.8%; Activity [37]: 31.1%; Injected dose [4]: < 0.1%; Injected dose [8]: 0.3%; Injected dose [38]: 0.6%; Injected dose [39]: 6.9%; Injected dose [20]: 9.9%; Injected dose [22]: 0.3%; Injected dose [25]: < 0.1%; Injected dose [40]: 1.4%; Injected dose [28]: 1.6%; Injected dose [29]: 2.5%; Injected dose [31]: 5.3%; Injected dose [41]: 0.6%; Injected dose [42]: 0.1%

Compound | Injected dose [1] [%] | Injected dose [2] [%] | Injected dose [5] [%] | Injected dose [6] [%] | Injected dose [9] [%] | Injected dose [10] [%] | Injected dose [11] [%] | Injected dose [12] | Injected dose [13] [%] | Injected dose [14] [%] | Injected dose [16] [%] | Injected dose [17] [%] | Injected dose [19] [%] | Injected dose [23] [%] | Injected dose [24] [%] | Injected dose [27] [%] | Injected dose [32] [%] | Injected dose [34] [%] | Activity [3] [%] | Activity [30] [%] | also measured
CCOC(=O)C(SC(=O)c1ccccc1)C(=O)NCCNC(=O)C(SC(=O)c1ccccc1)C(=O)OCC (centres undefined) | – | 4 | 0.4 | 0.7 | 21.5 | 0.2 | 0.1 | 0.9% and 0.2% and 0.4% and 2% and 1.6% and < 0.1% | 1.6 | 13.1 | 1.3 | 4.9 | 24 | 0.2 | 0.9 | 6 | 23.6 | 5 | 21.9 | 21.4 | –
